697 NFkB inh: lowers PMA/ionomycin-induced NF-kB signal in 697 B cells. 697 B-cell NF-kB luciferase reporter, 16 h. inhibition, % at 4 µM. 330,000 compounds, 0.33% hits. AID 435022; in the data active = inhibition above about 35%
HSF1 activator: increases HSF-1 driven luciferase reporter signal. NIH3T3-HGL HSF-1 luciferase reporter, MG132, 8 h; 100% = twice DMSO control signal. activation, % at 9 µM. 300,000 compounds, 1.7% hits. AID 504408;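 active = mean replicate activation of at least 50% with a set share of replicates each reaching 50%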;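 also: 0% = median of the neutral control wells and 100% = twice that signal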
HSF1 inhib: HSF1 inhibition | NIH3T3-HGL HSE-luciferase, MG132-induced, luminescence 8 h; active compounds read low | activity change, negative = inhibition, % at 7.5 µM (by protocol) | 300,000 compounds, 0.77% hits | AID 2098;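 active = more than half of replicate wells show activity change below -50%, luminescence cut by over half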;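 also: luciferase reports HSF-1 transcriptional activity via heat shock element; 0% = median of DMSO wells and -100% = zero luminescence signal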
T cruzi inh: blocks replication of Trypanosoma cruzi | inhibition, % (no concentration beside the values) | 300,000 compounds, 1.4% hits | T. cruzi beta-gal in NIH3T3, luminescence, 90 h | AID 1885;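 active = mean inhibition across valid replicates above about 55%, limit read from the data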;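 also: signal also drops with host cell toxicity which is not excluded here; 0% = plate median of DMSO wells and 100% = zero luminescence signal; higher percent means less beta-gal luminescence so fewer parasites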
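Read-out: Parasite load inhibition, % | Test system: Mouse NIH/3T3 fibroblasts infected with β-gal-expressing T. cruzi Tulahuen C4 | Amount: 5,000 cells/well | Medium: DMEM, 2% fetal bovine serum | Signal: GalScreen β-gal luminescence, detergent lysis, 60 min | Timing: 3 h attach, ≥90 h co-culture | Also added: Tulahuen C4 trypomastigotes, 5000/well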
Jurkat NFkB inh: lowers PMA/ionomycin-induced NF-kB signal in Jurkat cells; 330,000 compounds, 0.53% hits; PMA/ionomycin-induced NF-kB luciferase reporter, luminescence; inhibition, % at 4 µM; AID 435003; in the data active = inhibition above about 50%
GPR7 antag: antagonists of human GPR7 (neuropeptides B/W receptor 1) | GPR7-expressing cells, fluorescence antagonist assay | AID 1861 | 290,000 compounds, 1.1% hits | inhibition, % at 4.4 µM | P48145; in the data active = inhibition above about 16%, passing the limit was not always enough;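 also: cells stimulated with the agonist NPW; 0% = agonist with vehicle and 100% = vehicle without agonist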
Target sequence (P48145 whole entry, looked up): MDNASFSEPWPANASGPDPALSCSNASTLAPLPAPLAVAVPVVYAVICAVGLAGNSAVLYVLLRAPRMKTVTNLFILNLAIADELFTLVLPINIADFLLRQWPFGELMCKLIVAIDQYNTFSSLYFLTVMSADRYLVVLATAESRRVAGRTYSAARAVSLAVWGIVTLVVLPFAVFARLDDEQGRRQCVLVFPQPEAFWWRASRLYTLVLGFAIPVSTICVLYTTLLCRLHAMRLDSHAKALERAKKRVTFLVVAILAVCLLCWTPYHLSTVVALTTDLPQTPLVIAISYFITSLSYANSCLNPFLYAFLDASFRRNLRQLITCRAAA
* marks the source's active call; other numbers are inactive results; . = no result given. Rows were chosen to be rich in hits. Some 4.8% of all compounds tested hit in one or more screens of this group.

SMILES	697 NFkB inh	HSF1 activator	HSF1 inhib	T cruzi inh	Jurkat NFkB inh	GPR7 antag
Cc1ccc(S(=O)(=O)N(C(=N)N)c2nc(N(C)C)nc(N(C)C)n2)cc1	-2	-10	-8	55*	-1	-1
CN1CCN(CCCNC(=O)c2ccc3c(Cl)c4c(nc3c2)CCCC4)CC1	-24	4	15	2	-9	-20
NC(=O)c1ccccc1OCC(=O)Nc1ccc2c(c1)CCC2	-45	.	.	.	-41	.
O=S(=O)(NCc1ccc(C(F)(F)F)cc1)c1ccc(-n2cnnn2)cc1	7	-93	-90*	7	10	11
CC(C)(C)c1cc(Cl)c(O)c(NC(=S)NC(=O)c2cccnc2)c1	16	39	43	70*	4	-2
COc1ccc(OCCCC(=O)OC(C)C(=O)Nc2ccc(S(N)(=O)=O)cc2)cc1 (stereo not given)	3	7	-12	-2	3	.
CCOc1ccc(/C=C/C(=O)C(C(N)=O)=C2SCCS2)cc1	-18	75*	49	2	3	3
Brc1ccc2oc(-c3ccn[nH]3)cc2c1	-122	57*	30	12	-95	-6
CC(C)(C)NC(=O)CN(Cc1ccco1)C(=O)CCC(=O)Nc1nccs1	13	5	-2	-6	-3	-10
Cc1cc2n(c(=O)c1C#N)CCCN2c1ccccc1	-7	-3	-2	-10	4	-6
O=C(O)c1sc2cc(C(F)(F)F)cnc2c1-c1ccccc1	-4	-4	-4	-20	-10	5
O=C(CSc1nnc(Nc2ccccc2)s1)NC1CCCC1	-18	.	.	.	-11	.
Cc1ccc(S(=O)(=O)Nc2cccc(C(=O)N3CCOCC3)c2)c(C)c1NS(C)(=O)=O	-6	-53	-41	0	-16	1
CCOC(=O)c1c(C)[nH]c(C)c1S(=O)(=O)N1CCN(c2cccc(C)c2)C(C)C1 (stereo not given)	-12	87*	40	22	-8	-11
COC(=O)CNC(c1ccccc1Cl)c1cc(Br)ccc1NS(=O)(=O)c1ccc(C)cc1 (stereo not given)	-42	-8	2	49	-3	-15
COc1ccccc1CCC(=O)OCC(=O)Nc1cccc(S(=O)(=O)N2CCOCC2)c1	13	-73	-63*	-11	-11	.
Cc1cc(C)nc(SCc2cn3cc(Cl)ccc3n2)n1	-11	64*	42	17	3	-10
O=[N+]([O-])c1ccc(/C=N/Nc2nc(N3CCCC3)nc(N3CCCC3)n2)o1	14	-8	-12	64*	3	-9
Cc1ccc(-n2cccc2C(=S)N=P(N(C)C)(N(C)C)N(C)C)cc1	-45	-12	-7	59*	29	-5
Cc1cc(Br)ccc1OCCOCCN1CCCC1	-12	-2	-6	41	-13	-1
Cc1c(C(=O)Nc2ccc(F)cc2)oc2ccc(S(=O)(=O)N3CCC4(CC3)OCCO4)cc12	-95	24	10	-2	7	-11
N#CCc1nn(-c2ccc(F)cc2)c(N)c1C#N	11	-8	-4	-4	10	4
CCc1ccc(-n2cc(-c3ccc(F)cc3)[n+]3c2SCCC3)cc1	24	-17	-11	56*	39	17
CCOc1ccc(S(=O)(=O)n2ccnc2C)cc1	5	-11	1	-18	10	-4
CC(=O)c1cc(-c2ccccc2)n(CCC(=O)NC2CCCCC2)c1C	21	25	5	-2	13	2
CC(C)(C)C(=O)NC(=S)NNC(=O)c1ccc(-c2ccccc2)cc1	-161	-17	-17	43	-19	103*
CN(C(=O)c1ccccc1OCc1ccc(F)cc1)c1c(N)n(Cc2ccccc2)c(=O)[nH]c1=O	2	.	.	.	3	.
Cc1ccc(C(CNS(=O)(=O)c2ccc([N+](=O)[O-])cc2)N2CCN(C)CC2)cc1 (stereo not given)	10	-4	-6	58*	7	.
Cc1ccccc1/C=N/Nc1ccnc2cc(Cl)ccc12	.	42	9	60*	.	-20
Cc1ccc(S(=O)(=O)N2CCCCC2)cc1NC(=O)c1ccc2c(c1)OCO2	-8	69*	26	-2	20	-15

Compound activity from PubChem.
